# Source: PubChem
# PglD inh: C. jejuni PglD acetyltransferase inhibitors, primary screen, biochemical, DTNB colorimetric, single point; UDP-N-acetylbacillosamine N-acetyltransferase PglD (Campylobacter jejuni); purified PglD enzyme, DTNB colorimetric CoA detection; inhibition, % at 12.5 µM; 360,000 compounds, 0.098% hits; in the data active means inhibition above about 16%, passing the limit was not always enough
# E-selectin induc: E-selectin induction in HUVECs, primary screen, imaging, HUVEC, immunofluorescence imaging, single point; normalized: neutral wells 0, TNF-alpha wells 100; activation, % at 7.58 µM; 260,000 compounds, 0.37% hits;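 active means mean E-selectin-positive cell signal at least 10% of the positive control, reached in at least 60% of replicates, without over 20% cell loss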
# Target sequence (P16581 whole entry, looked up): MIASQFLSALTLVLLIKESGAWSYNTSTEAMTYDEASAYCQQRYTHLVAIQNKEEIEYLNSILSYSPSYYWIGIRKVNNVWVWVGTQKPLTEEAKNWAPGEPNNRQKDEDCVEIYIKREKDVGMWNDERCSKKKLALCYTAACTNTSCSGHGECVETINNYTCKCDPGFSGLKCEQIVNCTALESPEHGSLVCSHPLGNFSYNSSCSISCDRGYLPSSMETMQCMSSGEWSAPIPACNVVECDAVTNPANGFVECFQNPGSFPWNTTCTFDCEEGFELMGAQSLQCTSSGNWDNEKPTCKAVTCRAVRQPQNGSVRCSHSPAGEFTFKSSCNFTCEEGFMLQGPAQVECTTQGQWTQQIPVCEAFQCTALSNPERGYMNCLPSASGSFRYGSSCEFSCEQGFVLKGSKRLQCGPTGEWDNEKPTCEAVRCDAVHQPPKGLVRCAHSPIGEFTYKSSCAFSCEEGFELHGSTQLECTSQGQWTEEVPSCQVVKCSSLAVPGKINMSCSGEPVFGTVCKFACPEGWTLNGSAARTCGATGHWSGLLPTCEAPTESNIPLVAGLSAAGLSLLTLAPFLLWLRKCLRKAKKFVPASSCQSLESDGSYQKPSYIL
#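 Assay system: HUVEC primary endothelial cells. Input: 3,000 HUVEC seeded per well. Doses: one compound dose added by pin transfer. Read-out basis: % PE-positive cells. Benchmarks: TNF-alpha high, DMSO low. Detection: immunofluorescence imaging. Buffer or medium: EGM-2, gelatin.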
# XiGFP reactiv: activators of inactive X chromosome reactivation, primary screen, imaging, XiGFP fibroblasts, GFP high-content imaging, set 2; XiGFP mouse fibroblasts, % GFP-positive cells imaging, 3 d; cells co-treated with 5-aza-dC sensitizer; scaled so ellipticine positive control = 100%; activation, % at 7.58 µM; 360,000 compounds, 0.055% hits; AID 743238, 2013;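 active means mean normalized replicate activation at least 10% and every replicate at or above 10%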;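 further: 0% = median of on-plate neutral control wells and 100% = ellipticine 6 µM median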
#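 System: SV40-immortalized XiGFP fibroblast cells, line 68-5-11 / Incubation: 3-day compound exposure, then 15 min fixation at room temperature / Compound: single concentration per compound, delivered by pin transfer / Buffer or medium: DMEM plus 5-aza-dC sensitizer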
# FGF22 binding: binders of human FGF22 protein, primary screen, FGF22 synaptogenesis inhibitor project, biophysical, thermal shift, single point. recombinant FGF22 thermal shift, SYPRO orange fluorescence; percent of sucrose octasulfate shift, DMSO zero. activity (Tm shift, normalised), % at 9.99 µM. 340,000 compounds, 1.5% hits. Fibroblast growth factor 22 (Homo sapiens), Q9HCT0;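 active means mean Tm shift, scaled 0 neutral to 100 positive control, at about 1.3% or above, every replicate too, limit read from the data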
# DENV2 CPE: inhibitors of DENV2 cytopathic effect, primary screen, cell-based, plate reader, single concentration; DENV2-infected cells, cytopathic effect rescue; CPE inhibition, % at 9.99 µM; 350,000 compounds, 1.7% hits; in the data active means CPE inhibition above about 20%, passing the limit was not always enough; tested in BHK-21 cells;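 further: 0% = median of neutral control wells and 100% = median of positive control wells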
# C2C12 statin: suppressors of statin myotoxicity in C2C12 myotubes, primary screen, cell-based, single point, plate reader; rescue of ATP level, % at 7.49 µM; C2C12 myotubes + simvastatin, ATP luminescence, 48 h; scaled: DMSO 0, geranylgeraniol control 100; 330,000 compounds, 0.78% hits;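 active means mean ATP rescue above about 67%, or every replicate alone reaching that limit, limit read from the data, passing the limit was not always enough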;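 further: myotubes were challenged with 10 µM simvastatin during compound exposure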
# An asterisk follows results filed as active; ? = inconclusive; . = no result shown. Only some compounds are listed: those with a hit (about 3.3% of all), similar ones and a draw of the others.
SMILES,PglD inh,E-selectin induc,XiGFP reactiv,FGF22 binding,DENV2 CPE,C2C12 statin
CCCCn1c(SCc2cccnc2)nc2c1c(=O)n(C)c(=O)n2C,-5,.,.,.,.,2
COc1cc(/C=C2\CCCc3c2nc2ccccc2c3C(=O)O)cc(Br)c1O,-1,.,0,21*,17,-59
C[C@H]1CN([C@@H](C)CO)C(=O)CCCn2cc(nn2)CO[C@H]1CN(C)S(=O)(=O)c1ccc2c(c1)OCCCO2,2,0,0,1,31*,5
CC(C)(C)C(=O)/C=c1\s/c(=C\c2ccc(-c3ccc([N+](=O)[O-])cc3)o2)c(=O)n1CC(=O)NC(N)=O,3,6,110*,44*,8,-3
COc1ccc([C@H]2CC(=O)C=C(c3ccc(F)nc3)C2)cc1OC,6,0,0,0,15,90*
O=C(NCc1cc(C(F)(F)F)cc(C(F)(F)F)c1)C1CC(c2ccc(C(F)(F)F)cc2)=NO1 (stereo not given),-3,0,0,41*,10,-24
C[C@@H]1CN([C@@H](C)CO)C(=O)c2cc(-c3cncnc3)cnc2O[C@H]1CN(C)C(=O)Cc1cccnc1,-1,0,1,0,1,26
CC(C)NC(=O)N(C)C[C@@H]1Oc2ccc(NC(=O)Nc3ccc(F)cc3)cc2CC(=O)N([C@@H](C)CO)C[C@@H]1C,0,0,0,0,7,14
CS(=O)(=O)N1[C@@H]2CNC[C@H]1C2c1ccc(-c2ccccc2)cc1 (stereo not given in full),.,0,0,0,80*,.
O=c1[nH]c(Nc2ccccn2)cc2ccccc12,0,0,0,0,-1,10
C[C@@H]1CN([C@@H](C)CO)C(=O)c2cc(NS(=O)(=O)c3ccc(F)cc3)ccc2O[C@@H](C)CCCCO[C@H]1CN(C)C(=O)Nc1ccccc1,-1,0,0,0,6,.
Cc1nnc(SCC2=C(C(=O)O)N3C(=O)C(NC(=O)Cn4nc(C(F)F)c(Cl)c4C)C3SC2)s1 (stereo not given),8,.,0,43*,3,-6
CC(C)NC(=O)Nc1cccc2c1O[C@@H](CN(C)C(=O)NC1CCCCC1)[C@@H](C)CN([C@H](C)CO)C2=O,2,-9,0,0,13,-7
Cc1ccc(-c2ccc([C@@H]3[C@@H](CO)N4CCCCN(C(=O)c5ccc(F)cc5)C[C@@H]34)cc2)cc1,2,-1,0,-1,9,1
COCCN(C(=O)/C=C/c1cccc([N+](=O)[O-])c1)c1c(N)n(Cc2ccccc2)c(=O)[nH]c1=O,-2,3,0,0,8,?
O=C(c1ccc(C(F)(F)F)cc1)C1CCCN(C(=O)CCN2CCCO2)C1 (stereo not given),2,.,0,44*,9,67*
CN1CCCCN2[C@H](CO)[C@@H](c3ccc(-c4ccc(F)cc4)cc3)[C@@H]2C1,2,0,0,1,61*,33
CC(C)NC(=O)Nc1cccc2c1O[C@@H](CN(C)Cc1ccc(C(F)(F)F)cc1)[C@@H](C)CN([C@H](C)CO)C2=O,18,53*,0,0,?,8
COc1ccc(OCC(=O)N/N=C/C=C/c2ccccc2)cc1,.,1,0,43*,4,.
CC(NC(=S)NC1CCC(C(C)(C)C)CC1)c1ccccc1 (stereo not given),-3,0,0,0,23*,-12
CC[C@]12c3[nH]c4cc(CCC(=O)N(C)C)ccc4c3CCN1C(=O)[C@@H](CC(=O)NCCc1ccccn1)C[C@@H]2C(=O)N1CCN(C(=O)c2ccco2)CC1,-1,0,0,0,35*,0
O=C(NCCO)c1ccc2c3n(nc2c1)-c1ccccc1CO3,3,0,0,0,69*,-6
CCOc1ccc(N(CC(=O)Nc2ccc(Br)cc2)S(C)(=O)=O)cc1,-6,0,0,0,-4,2
C[C@@H]1CN([C@H](C)CO)S(=O)(=O)c2ccc(C#Cc3ccccc3)cc2O[C@@H]1CN(C)C(=O)c1ccccn1,0,0,-1,0,42*,13
COc1ccc2c3c(n(C)c2c1)[C@@H](CO)N(C(=O)CN1CCOCC1)CC31CN(C(=O)C2CC2)C1,.,0,0,0,-19,.
Cc1cc(C(=O)N/N=C2\CC(=O)CC(C)(C)C2)c2ccccc2n1,.,.,0,43*,12,.
